Laboratory results: ChEMBL document CHEMBL3792280, “Design and synthesis of novel quinoxaline derivatives as potential candidates for treatment of multidrug-resistant and latent tuberculosis” (Bioorg Med Chem Lett, 2016)
≈ marks a conversion by molar mass, not a printed value.

How the values were obtained:
Type in all cases: functional
[1] = system: Mycobacterium tuberculosis; experiment: Antimicrobial activity against isoniazid resistant Mycobacterium tuberculosis SRI 1369 after 7 days; settings: SRI 1369, 168 h
Outline: (§1)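 MIC in µg/mL, retested on susceptible H37Rv (SRI 1345) in the same panel as single-drug-resistant strains: isoniazid-, rifampin- and ofloxacin-resistant. Percent inhibition recorded at the MIC concentration. Ratio taken as MIC H37Rv / MIC resistant strain.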

[2] = system: Mycobacterium tuberculosis; experiment: Antimicrobial activity against ofloxacin resistant Mycobacterium tuberculosis SRI 4000 after 7 days; settings: SRI 4000, 168 h; outline: as §1
[3] = system: Mycobacterium tuberculosis; experiment: Antimicrobial activity against ofloxacin resistant Mycobacterium tuberculosis SRI 4000 assessed as growth inhibition at MIC after 7 days; outline: as §1
[4] = system: Mycobacterium tuberculosis; experiment: Antimicrobial activity against isoniazid resistant Mycobacterium tuberculosis SRI 1369 assessed as growth inhibition at MIC after 7 days; outline: as §1
[5] = Ratio of MIC for Mycobacterium tuberculosis H37Rv SRI 1345 to MIC for isoniazid resistant Mycobacterium tuberculosis SRI 1369; outline: as §1
[6] = system: Mycobacterium tuberculosis; experiment: Antimicrobial activity against rifampicin resistant Mycobacterium tuberculosis SRI 1367 assessed as growth inhibition at MIC after 7 days; outline: as §1
[7] = system: Mycobacterium tuberculosis; experiment: Antimicrobial activity against rifampicin resistant Mycobacterium tuberculosis SRI 1367 after 7 days; settings: SRI 1367, 168 h; outline: as §1
[8] = Ratio of MIC for Mycobacterium tuberculosis H37Rv SRI 1345 to MIC for rifampicin resistant Mycobacterium tuberculosis SRI 1367; outline: as §1
[9] = Ratio of MIC for Mycobacterium tuberculosis H37Rv SRI 1345 to MIC for ofloxacin resistant Mycobacterium tuberculosis SRI 4000; outline: as §1

| SMILES | MIC [1] | MIC [2] | growth inhibition (GI) [3] | growth inhibition (GI) [4] | Ratio [5] | growth inhibition (GI) [6] | MIC [7] | Ratio [8] | Ratio [9] |
| --- | --- | --- | --- | --- | --- | --- | --- | --- | --- |
| CO[C@H]1/C=C/O[C@@]2(C)Oc3c(C)c(O)c4c(O)c(c(/C=N/N5CCN(C)CC5)c(O)c4c3C2=O)NC(=O)/C(C)=C\C=C\[C@H](C)[C@H](O)[C@@H](C)[C@@H](O)[C@@H](C)[C@H](OC(C)=O)[C@@H]1C [RIFAMPIN] | 0.05 µg/mL (≈ 0.0608 µM) | 0.195 µg/mL (≈ 0.237 µM) | 53% | 72% | – | – | – | – | – |
| CC(=O)c1c(C(F)(F)F)nc2cc(F)c(N3CCSCC3)cc2[n+]1[O-] | 0.75 µg/mL (≈ 2 µM) | 0.19 µg/mL (≈ 0.506 µM) | 62% | 89% | 1 | 75% | 0.38 µg/mL (≈ 1.01 µM) | 2 | 4 |
| NNC(=O)c1ccncc1 [ISONIAZID] | – | – | – | – | – | 55% | 0.02 µg/mL (≈ 0.146 µM) | – | – |
| O=C(c1ccco1)c1c(C(F)(F)F)[n+]([O-])c2cc(Cl)c(N3CCOCC3)cc2[n+]1[O-] | 0.5 µg/mL (≈ 1.13 µM) | 0.25 µg/mL (≈ 0.563 µM) | 76% | 78% | 4 | 66% | 0.5 µg/mL (≈ 1.13 µM) | 4 | 8 |
| Cc1c(C(=O)/C=C/c2ccccc2)[n+]([O-])c2cc(Cl)ccc2[n+]1[O-] | 1 µg/mL (≈ 2.93 µM) | 0.5 µg/mL (≈ 1.47 µM) | 100% | 64% | 2 | 51% | 0.5 µg/mL (≈ 1.47 µM) | 4 | 4 |
| CC(=O)c1c(C(F)(F)F)[n+]([O-])c2cc(F)c(N3CCCCC3)cc2[n+]1[O-] | 0.25 µg/mL (≈ 0.67 µM) | 0.25 µg/mL (≈ 0.67 µM) | 84% | 57% | – | 68% | 0.25 µg/mL (≈ 0.67 µM) | – | – |
| COC(=O)c1c(C(F)(F)F)[n+]([O-])c2ccc(N3CCN(c4ccc(F)cc4)CC3)cc2[n+]1[O-] | 0.19 µg/mL (≈ 0.407 µM) | 0.19 µg/mL (≈ 0.407 µM) | 81% | 51% | 8 | 73% | 0.19 µg/mL (≈ 0.407 µM) | 8 | 8 |
